Measurements reported in ChEMBL document CHEMBL4414555, “Constituents from Nauclea latifolia with Anti-Haemophilus influenzae Type b Inhibitory Activities” (2019).
Values after ≈ are worked out from the molar mass of the structure shown.

Tests used:
Format in all cases: functional
Haemophilus influenzae [1] = assay: Bactericidal activity against Haemophilus influenzae type b ATCC 49247 incubated for 24 hrs followed by transferring to freshly prepared broth medium and measured after 24 hrs by M7-A9 microdilution method; settings: type b ATCC 49247, 24 h
Haemophilus influenzae [2] = assay: Ratio of MBC to MIC for Haemophilus influenzae type b ATCC 49247 by M7-A9 microdilution method
Haemophilus influenzae [3] = assay: Antibacterial activity against Haemophilus influenzae type b ATCC 49247 incubated for 24 hrs by M7-A9 microdilution method; settings: type b ATCC 49247, 24 h
In short: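 CLSI M7-A9 broth microdilution against H. influenzae ATCC 49247. Compounds held as 2 mg/mL DMSO stocks, diluted 2-fold in Mueller–Hinton broth across 50 to 0.1 μg/mL. Wells received inoculum standardized to 0.5 McFarland and were run in triplicate. After 24 h at 37 °C, MIC taken as the lowest concentration preventing visible turbidity. Ciprofloxacin served as positive control.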

Row | SMILES | MBC (Haemophilus influenzae [1]) | Ratio (Haemophilus influenzae [2]) | MIC (Haemophilus influenzae [3])
1 | CC1(C)CC[C@]2(C(=O)O)CC[C@]3(C)C(=CC[C@@H]4[C@@]5(C)CC[C@H](O)[C@@](C)(CO)[C@@H]5[C@H](O)C[C@]43C)[C@@H]2C1 | 50 µg/mL (≈ 102 µM) | 2.7 | 18.8 µg/mL (≈ 38.5 µM)
2 | C/C=C1/CO[C@H](O)[C@H]2C(=O)N3CCc4c([nH]c5ccccc45)[C@@H]3C[C@@H]12 | 12.5 µg/mL (≈ 36.9 µM) | 2.7 | 4.7 µg/mL (≈ 13.9 µM)
3 | C/C=C(/C=O)c1cc2n(c(=O)c1O)CCc1c-2[nH]c2ccccc12 | > 50 µg/mL | >1 | 50 µg/mL (≈ 156 µM)
4 | C[C@H]1OC=C2C(=O)N3CCc4c([nH]c5ccccc45)[C@@H]3C[C@H]2[C@@H]1C=O | 12.5 µg/mL (≈ 37.2 µM) | 4 | 3.1 µg/mL (≈ 9.22 µM)
5 | CC(O)c1coc2c(=O)n3c(cc12)-c1[nH]c2ccccc2c1CC3 (centres undefined) | 50 µg/mL (≈ 156 µM) | 2 | 25 µg/mL (≈ 78 µM)
6 | C[C@H]1[C@H](C)CC[C@]2(C(=O)O)CC[C@]3(C(=O)O)C(=CC[C@@H]4[C@@]5(C)CC[C@H](O)C(C)(C)[C@@H]5CC[C@]43C)[C@H]12 | > 50 µg/mL | >2 | 25 µg/mL (≈ 51.4 µM)
7 | CC1(C)CC[C@]2(C(=O)O)CC[C@]3(C)C(=CC[C@@H]4[C@@]5(C)CC[C@H](O)[C@@](C)(CO)[C@@H]5[C@H](O)C[C@]43C)[C@@H]2[C@@H]1O | 50 µg/mL (≈ 99.1 µM) | 2.7 | 18.8 µg/mL (≈ 37.2 µM)
8 | C[C@@H]1CC[C@]2(C(=O)O)CC[C@]3(C)C(=CC[C@@H]4[C@@]5(C)CC[C@@H]6OC([C@H]7[C@@H]8C[C@H]9c%10[nH]c%11ccccc%11c%10CCN9C(=O)C8=CO[C@@H]7C)OC[C@]6(CO)[C@@H]5CC[C@]43C)[C@@H]2[C@]1(C)O (some centres undefined) | 50 µg/mL (≈ 60.7 µM) | 2 | 25 µg/mL (≈ 30.4 µM)
9 | C[C@H]1[C@H](C)CC[C@]2(C(=O)O)CC[C@]3(C(=O)O)C(=CC[C@@H]4[C@@]5(C)CCC(=O)C(C)(C)[C@@H]5CC[C@]43C)[C@H]12 | 50 µg/mL (≈ 103 µM) | 2.7 | 18.8 µg/mL (≈ 38.8 µM)
10 | COC(OC)[C@H]1[C@@H]2C[C@H]3c4[nH]c5ccccc5c4CCN3C(=O)C2=CO[C@@H]1C | > 50 µg/mL | >1 | 50 µg/mL (≈ 131 µM)
11 | C/C=C1/COC(=O)[C@H]2C(=O)N3CCc4c([nH]c5ccccc45)[C@@H]3C[C@@H]12 | 12.5 µg/mL (≈ 37.2 µM) | 2.7 | 4.7 µg/mL (≈ 14 µM)
12 | O=C(O)c1cn(C2CC2)c2cc(N3CCNCC3)c(F)cc2c1=O [CIPROFLOXACIN] | 1.6 µg/mL (≈ 4.83 µM) | 1 | 1.6 µg/mL (≈ 4.83 µM)
13 | C[C@@H]1CC[C@]2(C(=O)O)CC[C@]3(C)C(=CC[C@@H]4[C@@]5(C)CC[C@H](O)C(C)(C)[C@@H]5CC[C@]43C)[C@@H]2[C@]1(C)O [POMOLIC ACID] | 50 µg/mL (≈ 106 µM) | 2.7 | 18.8 µg/mL (≈ 39.8 µM)
